Screens deposited in PubChem BioAssay by several laboratories.
CYP2C9 inh = blocks human cytochrome P450 2C9 | 96,000 compounds, 20% hits | P11712 | CYP2C9 Supersomes, luciferin-H conversion, luminescence | inhibition, % at 5 µM;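 active means blocking of liver enzyme CYP2C9 beyond about 50% at 5 µM, limit read from the data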
CYP2C19 inh = blocks human cytochrome P450 2C19; CYP2C19 Supersomes, luciferin-H EGE luminescence, 30 min; inhibition, % at 5 µM; 96,000 compounds, 21% hits;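 active means CYP2C19 inhibition above a set limit at 5 µM in the primary screen, cut at about 50% in these data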;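 further: plate controls were negative control wells for no effect and 2.5 mM tranylcypromine positive control for full effect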
Target sequence (P33261 whole entry, looked up): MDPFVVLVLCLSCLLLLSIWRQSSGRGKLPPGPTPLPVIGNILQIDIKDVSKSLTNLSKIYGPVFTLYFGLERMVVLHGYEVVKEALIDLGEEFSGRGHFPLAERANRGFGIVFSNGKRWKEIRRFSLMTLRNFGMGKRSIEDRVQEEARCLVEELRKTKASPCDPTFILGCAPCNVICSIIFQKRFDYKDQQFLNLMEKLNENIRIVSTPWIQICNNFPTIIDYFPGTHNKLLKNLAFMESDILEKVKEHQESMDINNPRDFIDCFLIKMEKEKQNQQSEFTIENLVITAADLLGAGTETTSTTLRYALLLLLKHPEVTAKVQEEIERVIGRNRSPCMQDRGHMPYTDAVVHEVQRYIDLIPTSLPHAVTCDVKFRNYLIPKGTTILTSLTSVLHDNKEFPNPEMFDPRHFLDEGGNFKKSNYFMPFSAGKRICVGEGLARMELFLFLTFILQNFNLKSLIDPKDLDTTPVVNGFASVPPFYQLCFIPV
Cav32 inh = human Cav3.2 channel inhibition, primary screen; O95180; B-score at 10 µM; Cav3.2-expressing cells, Fluo-4 calcium fluorescence FDSS; active compounds read low; 100,000 compounds, 4% hits;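 active means single-dose well whose peak fluorescence ratio is a statistical outlier from its plate by either plate-standardised score or position-corrected B-score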
CYP2C9 activ = activators of human CYP2C9. P11712. AID 1024. 96,000 compounds, 1.4% hits. recombinant CYP2C9, luciferin-H conversion, luminescence; active compounds read high; factor 1 = untreated enzyme, 0 = blocked. activation factor at 5 µM;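 active means activation factor of 2 or more for CYP2C9 at a 5 µM dose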;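 further: 0 = sulfaphenazole-blocked wells and 1 = vehicle-only wells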
HIV Rev-RRE inh = disrupts HIV-1 Rev binding to RRE RNA; Rev peptide-RRE RNA binding, FRET; inhibition, % at 8 µM; 97,000 compounds, 0.79% hits;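 active means inhibition above the screen-wide mean plus 3 SD, cut at about 35% in these data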;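 further: 0% = median DMSO wells and 100% = median Neomycin B control wells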
Target sequence (P05866 whole entry, looked up): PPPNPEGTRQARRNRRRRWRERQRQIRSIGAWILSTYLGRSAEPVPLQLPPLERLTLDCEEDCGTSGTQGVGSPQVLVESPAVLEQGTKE
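Test system: Cy5-tagged RRE RNA duplex with fluorescein-tagged Rev peptide | Read-out: % inhibition of FRET ratio versus controls | Probe or stimulus: Labelled Rev peptide | Incubation: 5 min RNA-compound premix plus 15 min binding step, 25 °C | Technique: FRET fluorescence readout | Benchmarks: DMSO low control, neomycin B high control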
CYP2C19 activ = increases human CYP2C19 enzyme activity. recombinant CYP2C19, luciferin-H EGE luminescence; active compounds read high; 0 = fully inhibited enzyme, 1 = untreated enzyme. activation factor at 5 µM. 96,000 tested, under 10 active;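 active means activation factor of at least 2 at 5 µM in the primary screen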;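 further: 0 = wells with 2.5 mM tranylcypromine and 1 = vehicle-only wells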
* = called active by the depositor; . = no result shown; [ ] = dose if it differs, or a comment. Most compounds without a hit are left out; they make up all but 27% or so of the library.

SMILES	CYP2C9 inh	CYP2C19 inh	Cav32 inh	CYP2C9 activ	HIV Rev-RRE inh	CYP2C19 activ
CCOc1ccc(C(=O)c2cccs2)cc1	47	73*	0.24	0.5	.	0.3
COC(=O)C(C)N(C(=O)c1cccc2ccccc12)c1c(C)cccc1C (configuration not stated)	36	26	-7.1*	0.6	10	0.7
CC1CCCCN1S(=O)(=O)c1ccc(S(=O)(=O)NCCc2ccncc2)cc1 (configuration not stated)	.	.	0.45	.	9	.
c1coc(Cn2nnnc2CN2CCN(C3CCCCC3)CC2)c1	-1	-15	0.0047	1	.	1.2
Cc1ccnc(NC2OC(=O)c3ccccc32)c1 (configuration not stated)	-16	16	0.92	1.2	10	0.8
CCOc1ccccc1OCCn1ncc2ccc(OC)c(OC)c2c1=O	-24	58*	-0.25	1.2	2	0.4
CCOC(=O)c1sc(=S)n(-c2ccccc2OC)c1N	56*	24	-0.2	0.4	.	0.8
O=C1N(CC(=O)N2CCc3ccccc32)CCN1Cc1ccccc1Cl	-204	25	-3.5*	3*	-4	0.7
COc1ccc(N2CC(C(=O)Nc3ccccc3C(=O)NCc3ccco3)CC2=O)cc1 (configuration not stated)	84*	66*	-0.3	0.2	9	0.3
CC(C)Cn1cc(C(=O)NCC2CCCO2)c2c3ccccc3n(C)c2c1=O (configuration not stated)	26	24	0.13	0.7	5	0.8
O=C1CC(C(=O)Nc2ccc(Br)cc2)C2(CCCC2)O1 (configuration not stated)	61*	97*	.	0.4	5	0
C#CCOCCOCCOCCNc1nc(N2CCN(C(=O)[C@H](CCC(=O)O)n3cc(C(N)CC(C)C)nn3)CC2)nc(N2CCN(C(=O)[C@H](CCC(=O)O)n3cc(C(N)[C@H](C)CC)nn3)CC2)n1 (some centres not stated)	.	.	-0.14	.	.	.
Cc1nc2c(cc(Oc3ccc(S(=O)(=O)N4CCOCC4)cn3)c3ccsc32)s1	90*	84*	-0.92	0.1	0	0.2
CCOC(=O)c1ccc(NC(=S)Nc2ccccc2N)cc1	.	.	0.81	.	.	.
CC(Oc1ccc(Cl)cc1Cl)C(=O)NC1CCSC1=O (configuration not stated)	41	93*	-0.14	0.6	1	0.1
COc1cc(OC)c(-c2nc3cnccc3n2C)cc1OC	35	75*	0.35	0.6	9	0.2
CCOc1ccc(NC(=O)Cn2c(=O)oc3ccccc32)cc1	-6	26	-0.058	1.1	1	0.7
O=C1c2ccccc2C(O)(Cc2ccccc2)N1CCCN1CCOCC1 (configuration not stated)	0	7	0.45	1	.	0.9
CCOc1ccccc1N1CCN(C(=O)Nc2cccc(Cl)c2)CC1	-27	45	-6.1*	1.3	7	0.6
COC(=O)CSc1ncccc1-c1nc2ccccc2[nH]1	43	59*	1.1	0.6	4	0.4
COc1ccc2[nH]c(C)c(CN3CCC(C)CC3)c(=O)c2c1	-11	-15	-0.64	1.1	.	1.2
O=C(CSc1ncccc1-c1nc2ccccc2[nH]1)NCc1ccco1	55*	48	0.47	0.4	15	0.5
O=C(Nc1ccc2c(c1)C(=O)N(C1CCCCC1)C2=O)C1CCCO1 (configuration not stated)	72*	44	-1.1	0.3	13	0.6
NC(=O)c1ccc(C2SCC(=O)N2Cc2ccccc2)cc1 (configuration not stated)	16	23	1.4	0.8	3	0.8
COC(=O)C1=C(C)OC(N)=C(C#N)C1c1ccc(OC)c(OC)c1OC (configuration not stated)	54*	58*	0.86	0.5	4	0.4
SMILES	CYP2C9 inh	CYP2C19 inh	Cav32 inh	CYP2C9 activ	HIV Rev-RRE inh	CYP2C19 activ
COc1ccc(NC(=O)c2ccc3c(c2)S(=O)(=O)c2ccccc2C3=O)cc1	.	.	0.29	.	.	.
CCCCn1ccnc1C(=O)c1cccc(S(=O)(=O)N2CC(C)CC(C)C2)c1 (configuration not stated)	90*	79*	-3.7	0.1	4	0.2
O=[N+]([O-])c1ccc2c(c1)C(N1CCOCC1)/C(=C/COc1ccc(Cl)cc1Cl)O2 (configuration not stated)	77*	45	-3.6*	0.2	5	0.6
O=C1C2C3c4ccccc4C(c4ccccc43)C2C(=O)N1Cc1cccnc1 (configuration not stated)	26	68*	0.51	0.7	-3	0.3
CN(C)c1nc(N)nc(CSc2nnnn2-c2ccc(F)cc2)n1	36	76*	0.15	0.6	-1	0.2
COCCn1c(SCC(=O)NCc2ccco2)nnc1-c1c[nH]c2ccccc12	31	24	0.73	0.7	3	0.8
COC(=O)[C@H](C)NC(=O)Nc1cc(Cl)ccc1C	38	47	-0.014	0.6	4	0.5
Cn1c(SCc2nnc3n2CCCCC3)nc2ccccc21	-26	-5	0.22	1.3	9	1.1
c1cc2c(cc1CN1CCOCC1)OCO2	6	30	-0.43	0.9	9	0.7
O=C1Nc2ccccc2C1=Nc1ccc(-c2nnc3n2CCCCC3)cc1	-16	-5	0.72	1.2	.	1
Cc1ccc(NC(=O)N(CCCN2CCOCC2)Cc2cccs2)cc1C	53*	63*	1.1	0.5	3	0.4
O=C(O)c1cc(-c2ccco2)nc2ccccc12	8	6	2.1	0.9	.	0.9
COC(=O)c1ccccc1NC(=O)Cn1nnc(-c2ccc(OC)cc2)n1	.	.	-0.22	.	10	.
O=C(CP(=O)(CO)CO)c1ccc(Cl)cc1	-19	-22	0.49	1.2	10	1.2
Cc1ccccc1N1C(=O)CC(N(O)c2ccccc2)C1=O (configuration not stated)	-20	74*	0.039	1.2	1	0.3
Nc1nc(SCC(=O)NC2CCCC2)[nH]c(=O)c1-c1ccccc1	17	29	0.081	0.8	5	0.7
CCN(CC)CCNc1ncnc2c1sc1nc(N3CCOCC3)c3c(c12)CC(C)(C)SC3	23	22	0.27	0.8	3	0.8
COc1ccc(CNC(=O)C(C)NC(=O)c2cc3ccccc3o2)cc1 (configuration not stated)	76*	23	-0.55	0.2	0	0.8
O=S1(=O)Nc2c(ccc3cccnc23)-c2ccccc21	65*	4	1.6	0.4	.	1
S=C(Nc1ccc(N2CCOCC2)cc1)Nc1ccc2nc(-c3ccco3)c(-c3ccco3)nc2c1	28	30	.	0.7	104*[fluorescence artefact?]	0.7
CS(=O)(=O)N(CC(=O)NCCSC1CCCCC1)c1ccc2c(c1)OCO2	56*	70*	-2.1	0.4	0	0.3
